The target in the assay is Potassium channel subfamily K member 9 (Homo sapiens) (UniProt Q9NPC2). Description: concentration-dependent blockade of KCNK9 channel – cell-based, round 4, SAR follow-up (AID 623887). The settings on record: HEK293-KCNK9 thallium flux, FluxOR fluorescence; for flux ratio, lower = inhibition: at 30 µM (top of the series). In a few lines: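 Test system: tetracycline-induced HEK293 cells stably expressing the KCNK9 channel; signal: kinetic FluxOR fluorescence of thallium influx, 110 s after stimulus; reagent: Potassium/thallium sulfate stimulus buffer (5x stock); incubation: dye 90 min, compound 20 min at room temperature; repeats: replicate measurements at each compound concentration; dosing: multi-concentration series of test compound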
Potassium channel subfamily K member 9 (Homo sapiens), sequence (Q9NPC2 whole entry, looked up): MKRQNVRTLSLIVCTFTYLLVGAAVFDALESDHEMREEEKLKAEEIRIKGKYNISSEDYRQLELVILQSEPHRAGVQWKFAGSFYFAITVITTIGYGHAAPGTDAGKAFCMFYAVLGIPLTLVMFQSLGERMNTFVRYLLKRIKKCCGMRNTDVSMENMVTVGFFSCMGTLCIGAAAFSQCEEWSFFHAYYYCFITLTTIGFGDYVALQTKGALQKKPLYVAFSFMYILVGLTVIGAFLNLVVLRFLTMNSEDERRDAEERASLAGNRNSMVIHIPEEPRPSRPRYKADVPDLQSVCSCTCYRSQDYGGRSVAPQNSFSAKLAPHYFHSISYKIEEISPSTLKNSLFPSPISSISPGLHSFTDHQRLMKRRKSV

Values joined by “and” are separate entries in the source; they are usually repeats but may differ in a detail not shown here. Identical values can stand only once. Active and inactive are the calls of the source.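 How the source made its calls: active means blocks the KCNK9 potassium channel at some tested concentration and gives a dose response curve; inactive means the rest.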

With `CC(C1CC2CCC1C2)n1c(-c2ccco2)nn(CCc2ccncc2)c1=S` (stereo not drawn), the IC50 (usually the midpoint of a concentration-inhibition curve) is 223 nM. On the same count and under the same terms, the result for `CC(C1CC2CCC1C2)n1c(SCCc2ccccn2)nnc1-c1ccco1` (stereo not drawn) reads 3090 nM; that for `C[C@H]([C@@H]1CC2CC[C@H]1C2)n1c(-c2ccco2)n[nH]c1=S`, 53 nM; that for `COc1ccc(CC(=O)NCc2ccccc2-c2ccccc2C(=O)NCc2ccc(F)cc2F)cc1`, 3200 nM. Still for that read-out and setting: the result for `C[C@H]([C@@H]1CC2CC[C@H]1C2)n1c(-c2ccccc2F)n[nH]c1=S` reads 169 nM; that for `COc1ccc(CSc2nnc(-c3ccco3)n2C(C)C2CC3CCC2C3)cc1OC` (stereo not drawn), 547 nM; that for `CCCC(=O)C1CCN(c2ncnc3c2CN(C(=O)c2ccc(-c4ccccc4)cc2)CC3)CC1`, 141 nM. On to `C[C@H](C1CCCCC1)n1c(-c2ccccc2F)n[nH]c1=S`, for which the IC50 was 683 nM.

As to `C[C@H](C1CCCCC1)n1c(-c2ccsc2)n[nH]c1=S`, the IC50 was 428 nM. `COc1cccc(-c2n[nH]c(=S)n2[C@H](C)[C@@H]2CC3CC[C@H]2C3)c1`: the IC50 was 467 nM. As to `C[C@@H]([C@@H]1CC2CC[C@H]1C2)n1c(-c2ccsc2)n[nH]c1=S`, the IC50 was 146 nM and 544 nM. With `CC(C1CC2CCC1C2)n1c(SCCc2cccc(O)c2)nnc1-c1ccco1` (stereo not drawn), the IC50 was 1830 nM. Regarding `COc1cccc(CCSc2nnc(-c3ccco3)n2C(C)C2CC3CCC2C3)c1` (stereo not drawn), the IC50 was 1190 nM.

For the compound `C[C@@H]([C@@H]1CC2CC[C@H]1C2)n1c(-c2ccco2)n[nH]c1=S`, the IC50 is 181 nM and 128 nM. Consider `CC(C1CC2CCC1C2)n1c(SCCN2CCOCC2)nnc1-c1ccco1` (stereo not drawn), for which the “flux ratio, lower = inhibition” value was “inactive”. As to `CC(C1CCN(C)CC1)n1c(-c2ccco2)n[nH]c1=S` (stereo not drawn), the “flux ratio, lower = inhibition” value is “inactive”. `CC(C1C[C@H]2CCC1C2)n1c(-c2ccsc2)n[nH]c1=S` (stereo partly drawn): the IC50 was 582 nM. With `CC(C1CC2CCC1C2)n1c(SCC(=O)N2CCN(C)CC2)nnc1-c1ccco1` (stereo not drawn), the IC50 was 28000 nM.

`COc1cccc(-c2nnc(SSc3nnc(-c4cccc(OC)c4)n3C(C)C3CC4CCC3C4)n2C(C)C2CC3CCC2C3)c1` (stereo not drawn): the IC50 is 28000 nM.

Consider `COc1cccc(-c2n[nH]c(=S)n2[C@H](C)C2CCCCC2)c1`, for which the IC50 is 3420 nM.

With `COc1ccc(NC(=O)CSc2nnc(-c3ccco3)n2C(C)C2CC3CCC2C3)cc1OC` (stereo not drawn), the IC50 was 18300 nM. On the same count and under the same terms, the result for `COc1ccc(C(=O)CCSc2nnc(-c3ccco3)n2C(C)C2CC3CCC2C3)cc1OC` (stereo not drawn) reads 663 nM; that for `CC([C@@H]1CC2CC[C@H]1C2)n1c(-c2ccsc2)n[nH]c1=S` (stereo partly drawn), 180 nM.

(Values after PubChem BioAssay AID623887 (Johns Hopkins Ion Channel Center, 2012).)
